The source made the active and inactive calls. No cut-off for these calls is given here.
test system: Allium cepa; assay: Inhibition of germination of Allium cepa cv. Valenciana (onion) at 0.1 mM or 1 mM after 5 days relative to untreated control; format: functional

| SMILES | inhibition |
| --- | --- |
| CC(=O)O[C@H]1CC(C)=C2C(=O)C=C(C)[C@@H]2[C@H]2OC(=O)[C@H](C)[C@H]21 [8ALPHA-ACETOXYACHILLIN] | inactive |

test system: Triticum aestivum; assay: Inhibition of root length of Triticum aestivum cv. Cortex (wheat) at 0.1 mM or 1 mM after 5 days relative to untreated control; format: functional
In short: (§1)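 Wheat: 10 seeds per dish on filter paper with 5 mL test solution, 5 days in the dark at 25 °C, 10 replicates per concentration. Stock test solutions were 10^-3 or 10^-4 M in 10 mM MES, with lower levels made by dilution, all at pH 6.0. Parallel controls were run. Output is % difference from control.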

| SMILES | inhibition |
| --- | --- |
| CC(=O)O[C@H]1CC(C)=C2C(=O)C=C(C)[C@@H]2[C@H]2OC(=O)[C@H](C)[C@H]21 [8ALPHA-ACETOXYACHILLIN] | inactive |

test system: Triticum aestivum; assay: Inhibition of hypocotyl length of Triticum aestivum cv. Cortex (wheat) at 0.1 mM or 1 mM after 5 days relative to untreated control; format: functional; in short: as §1

| SMILES | inhibition (INH) [%] |
| --- | --- |
| CC(=O)O[C@H]1CC(C)=C2C(=O)C=C(C)[C@@H]2[C@H]2OC(=O)[C@H](C)[C@H]21 [8ALPHA-ACETOXYACHILLIN] | <20 |

test system: Triticum aestivum; assay: Inhibition of germination of Triticum aestivum cv. Cortex (wheat) at 0.1 mM or 1 mM after 5 days relative to untreated control; format: functional; in short: as §1

| SMILES | inhibition (INH) [%] |
| --- | --- |
| CC(=O)O[C@H]1CC(C)=C2C(=O)C=C(C)[C@@H]2[C@H]2OC(=O)[C@H](C)[C@H]21 [8ALPHA-ACETOXYACHILLIN] | 20 |

test system: Solanum lycopersicum; assay: Inhibition of hypocotyl length of Solanum lycopersicum cv. Tres Cantos (tomato) at 0.1 mM or 1 mM after 5 days relative to untreated control; format: functional
In short: (§2)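 Lettuce and tomato seeds, 25 per dish on filter paper, received 5 mL test solution. Incubation was 5 days in the dark at 25 °C, with four replicates per concentration. Solutions were made at 10^-3 or 10^-4 M in 10 mM MES, diluted serially, and adjusted to pH 6.0. Parallel controls were run. Results are % difference from control.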

| SMILES | inhibition (INH) [%] |
| --- | --- |
| CC(=O)O[C@H]1CC(C)=C2C(=O)C=C(C)[C@@H]2[C@H]2OC(=O)[C@H](C)[C@H]21 [8ALPHA-ACETOXYACHILLIN] | <20 |

test system: Solanum lycopersicum; assay: Inhibition of root length of Solanum lycopersicum cv. Tres Cantos (tomato) at 0.1 mM or 1 mM after 5 days relative to untreated control; format: functional; in short: as §2

| SMILES | inhibition |
| --- | --- |
| CC(=O)O[C@H]1CC(C)=C2C(=O)C=C(C)[C@@H]2[C@H]2OC(=O)[C@H](C)[C@H]21 [8ALPHA-ACETOXYACHILLIN] | inactive |

test system: Allium cepa; assay: Inhibition of root length of Allium cepa cv. Valenciana (onion) at 0.1 mM or 1 mM after 5 days relative to untreated control; format: functional

| SMILES | inhibition |
| --- | --- |
| CC(=O)O[C@H]1CC(C)=C2C(=O)C=C(C)[C@@H]2[C@H]2OC(=O)[C@H](C)[C@H]21 [8ALPHA-ACETOXYACHILLIN] | inactive |

test system: Triticum aestivum; assay: Stimulation of hypocotyl length of Triticum aestivum cv. Cortex (wheat) at 0.1 mM or 1 mM after 5 days relative to untreated control; format: functional; in short: as §1

| SMILES | Activity [%] |
| --- | --- |
| CC(=O)O[C@H]1CC(C)=C2C(=O)C=C(C)[C@@H]2[C@H]2OC(=O)[C@H](C)[C@H]21 [8ALPHA-ACETOXYACHILLIN] | <20 |

test system: Triticum aestivum; assay: Stimulation of root length of Triticum aestivum cv. Cortex (wheat) at 0.1 mM or 1 mM after 5 days relative to untreated control; format: functional; in short: as §1

| SMILES | Activity |
| --- | --- |
| CC(=O)O[C@H]1CC(C)=C2C(=O)C=C(C)[C@@H]2[C@H]2OC(=O)[C@H](C)[C@H]21 [8ALPHA-ACETOXYACHILLIN] | inactive |

test system: Solanum lycopersicum; assay: Inhibition of germination of Solanum lycopersicum cv. Tres Cantos (tomato) at 0.1 mM or 1 mM after 5 days relative to untreated control; format: functional; in short: as §2

| SMILES | inhibition |
| --- | --- |
| CC(=O)O[C@H]1CC(C)=C2C(=O)C=C(C)[C@@H]2[C@H]2OC(=O)[C@H](C)[C@H]21 [8ALPHA-ACETOXYACHILLIN] | inactive |

test system: Lactuca sativa; assay: Inhibition of hypocotyl length of Lactuca sativa cv. Roman (lettuce) at 0.1 mM or 1 mM after 5 days relative to untreated control; format: functional; in short: as §2

| SMILES | inhibition (INH) [%] |
| --- | --- |
| CC(=O)O[C@H]1CC(C)=C2C(=O)C=C(C)[C@@H]2[C@H]2OC(=O)[C@H](C)[C@H]21 [8ALPHA-ACETOXYACHILLIN] | <20 |

test system: Lactuca sativa; assay: Inhibition of root length of Lactuca sativa cv. Roman (lettuce) at 0.1 mM or 1 mM after 5 days relative to untreated control; format: functional; in short: as §2

| SMILES | inhibition (INH) [%] |
| --- | --- |
| CC(=O)O[C@H]1CC(C)=C2C(=O)C=C(C)[C@@H]2[C@H]2OC(=O)[C@H](C)[C@H]21 [8ALPHA-ACETOXYACHILLIN] | <20 |

test system: Lactuca sativa; assay: Inhibition of germination of Lactuca sativa cv. Roman (lettuce) at 0.1 mM or 1 mM after 5 days relative to untreated control; format: functional; in short: as §2

| SMILES | inhibition |
| --- | --- |
| CC(=O)O[C@H]1CC(C)=C2C(=O)C=C(C)[C@@H]2[C@H]2OC(=O)[C@H](C)[C@H]21 [8ALPHA-ACETOXYACHILLIN] | inactive |

test system: Triticum aestivum; assay: Stimulation of germination of Triticum aestivum cv. Cortex (wheat) at 0.1 mM or 1 mM after 5 days relative to untreated control; format: functional; in short: as §1

| SMILES | Activity [%] |
| --- | --- |
| CC(=O)O[C@H]1CC(C)=C2C(=O)C=C(C)[C@@H]2[C@H]2OC(=O)[C@H](C)[C@H]21 [8ALPHA-ACETOXYACHILLIN] | 20 |

test system: Solanum lycopersicum; assay: Stimulation of hypocotyl length of Solanum lycopersicum cv. Tres Cantos (tomato) at 0.1 mM or 1 mM after 5 days relative to untreated control; format: functional; in short: as §2

| SMILES | Activity [%] |
| --- | --- |
| CC(=O)O[C@H]1CC(C)=C2C(=O)C=C(C)[C@@H]2[C@H]2OC(=O)[C@H](C)[C@H]21 [8ALPHA-ACETOXYACHILLIN] | <20 |

test system: Solanum lycopersicum; assay: Stimulation of root length of Solanum lycopersicum cv. Tres Cantos (tomato) at 0.1 mM or 1 mM after 5 days relative to untreated control; format: functional; in short: as §2

| SMILES | Activity |
| --- | --- |
| CC(=O)O[C@H]1CC(C)=C2C(=O)C=C(C)[C@@H]2[C@H]2OC(=O)[C@H](C)[C@H]21 [8ALPHA-ACETOXYACHILLIN] | inactive |

test system: Solanum lycopersicum; assay: Stimulation of germination of Solanum lycopersicum cv. Tres Cantos (tomato) at 0.1 mM or 1 mM after 5 days relative to untreated control; format: functional; in short: as §2

| SMILES | Activity |
| --- | --- |
| CC(=O)O[C@H]1CC(C)=C2C(=O)C=C(C)[C@@H]2[C@H]2OC(=O)[C@H](C)[C@H]21 [8ALPHA-ACETOXYACHILLIN] | inactive |

test system: Lepidium sativum; assay: Stimulation of hypocotyl length of Lepidium sativum at 0.1 mM or 1 mM after 5 days relative to untreated control; format: functional

| SMILES | Activity |
| --- | --- |
| CC(=O)O[C@H]1CC(C)=C2C(=O)C=C(C)[C@@H]2[C@H]2OC(=O)[C@H](C)[C@H]21 [8ALPHA-ACETOXYACHILLIN] | inactive |

test system: Lepidium sativum; assay: Stimulation of root length of Lepidium sativum at 0.1 mM or 1 mM after 5 days relative to untreated control; format: functional

| SMILES | Activity |
| --- | --- |
| CC(=O)O[C@H]1CC(C)=C2C(=O)C=C(C)[C@@H]2[C@H]2OC(=O)[C@H](C)[C@H]21 [8ALPHA-ACETOXYACHILLIN] | inactive |

test system: Lactuca sativa; assay: Stimulation of root length of Lactuca sativa cv. Roman (lettuce) at 0.1 mM or 1 mM after 5 days relative to untreated control; format: functional; in short: as §2

| SMILES | Activity [%] |
| --- | --- |
| CC(=O)O[C@H]1CC(C)=C2C(=O)C=C(C)[C@@H]2[C@H]2OC(=O)[C@H](C)[C@H]21 [8ALPHA-ACETOXYACHILLIN] | <20 |

test system: Lactuca sativa; assay: Stimulation of hypocotyl length of Lactuca sativa cv. Roman (lettuce) at 0.1 mM or 1 mM after 5 days relative to untreated control; format: functional; in short: as §2

| SMILES | Activity [%] |
| --- | --- |
| CC(=O)O[C@H]1CC(C)=C2C(=O)C=C(C)[C@@H]2[C@H]2OC(=O)[C@H](C)[C@H]21 [8ALPHA-ACETOXYACHILLIN] | <20 |

test system: Lactuca sativa; assay: Stimulation of germination of Lactuca sativa cv. Roman (lettuce) at 0.1 mM or 1 mM after 5 days relative to untreated control; format: functional; in short: as §2

| SMILES | Activity |
| --- | --- |
| CC(=O)O[C@H]1CC(C)=C2C(=O)C=C(C)[C@@H]2[C@H]2OC(=O)[C@H](C)[C@H]21 [8ALPHA-ACETOXYACHILLIN] | inactive |

test system: Lepidium sativum; assay: Inhibition of root length of Lepidium sativum at 0.1 mM or 1 mM after 4 days relative to untreated control

| SMILES | inhibition |
| --- | --- |
| CC(=O)O[C@H]1CC(C)=C2C(=O)C=C(C)[C@@H]2[C@H]2OC(=O)[C@H](C)[C@H]21 [8ALPHA-ACETOXYACHILLIN] | inactive |

test system: Lepidium sativum; assay: Inhibition of germination of Lepidium sativum at 0.1 mM or 1 mM after 4 days relative to untreated control

| SMILES | Activity | inhibition |
| --- | --- | --- |
| CC(=O)O[C@H]1CC(C)=C2C(=O)C=C(C)[C@@H]2[C@H]2OC(=O)[C@H](C)[C@H]21 [8ALPHA-ACETOXYACHILLIN] | inactive | inactive |

test system: Lepidium sativum; assay: Inhibition of hypocotyl length of Lepidium sativum at 0.1 mM or 1 mM after 4 days relative to untreated control

| SMILES | inhibition |
| --- | --- |
| CC(=O)O[C@H]1CC(C)=C2C(=O)C=C(C)[C@@H]2[C@H]2OC(=O)[C@H](C)[C@H]21 [8ALPHA-ACETOXYACHILLIN] | inactive |

test system: Allium cepa; assay: Stimulation of root length of Allium cepa cv. Valenciana (onion) at 0.1 mM or 1 mM after 7 days relative to untreated control

| SMILES | Activity |
| --- | --- |
| CC(=O)O[C@H]1CC(C)=C2C(=O)C=C(C)[C@@H]2[C@H]2OC(=O)[C@H](C)[C@H]21 [8ALPHA-ACETOXYACHILLIN] | inactive |

test system: Allium cepa; assay: Stimulation of germination of Allium cepa cv. Valenciana (onion) at 0.1 mM or 1 mM after 7 days relative to untreated control

| SMILES | Activity |
| --- | --- |
| CC(=O)O[C@H]1CC(C)=C2C(=O)C=C(C)[C@@H]2[C@H]2OC(=O)[C@H](C)[C@H]21 [8ALPHA-ACETOXYACHILLIN] | inactive |

test system: Allium cepa; assay: Inhibition of hypocotyl length of Allium cepa cv. Valenciana (onion) at 0.1 mM or 1 mM after 7 days relative to untreated control

| SMILES | inhibition |
| --- | --- |
| CC(=O)O[C@H]1CC(C)=C2C(=O)C=C(C)[C@@H]2[C@H]2OC(=O)[C@H](C)[C@H]21 [8ALPHA-ACETOXYACHILLIN] | inactive |

test system: Allium cepa; assay: Stimulation of hypocotyl length of Allium cepa cv. Valenciana (onion) at 0.1 mM or 1 mM after 7 days relative to untreated control

| SMILES | Activity |
| --- | --- |
| CC(=O)O[C@H]1CC(C)=C2C(=O)C=C(C)[C@@H]2[C@H]2OC(=O)[C@H](C)[C@H]21 [8ALPHA-ACETOXYACHILLIN] | inactive |
